This note sets out measurements from ChEMBL document CHEMBL1130267, “Regulation of retinoidal actions by diazepinylbenzoic acids. Retinoid synergists which activate the RXR-RAR heterodimers” (J Med Chem, 1997).

A word on the IC50: it is the concentration that inhibits the measured activity by half. Read a low IC50 as greater potency in that assay. Broadly, the Ki is a measure of affinity in units of concentration, obtained from inhibition or displacement.

Assay [1] relates to HL-60. Put plainly: Concentration which reduces by half the percentage of differentiated HL-60 cells induced by 1 x 10e-9 M Am80. The format is functional, cell-based. The note with it: Homo sapiens. Put shortly:
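Antagonism in HL-60 cells cotreated with 1 × 10^-9 M Am80 for 4 days, with Am80 alone and test compound alone run in parallel. Cells were seeded at about 8 × 10⁴/mL in RPMI1640/5% FBS, and compounds came from 2 mM ethanol stocks (final ethanol <0.5%). NBT reduction (0.2% NBT, 200 ng/mL TPA, 20 min, 37 °C) was counted on ≥200 cells. IC50 is the concentration halving the % of differentiated cells. Run at least twice.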

The target of assay [2] is T1, Retinoic acid receptor beta (Homo sapiens, UniProt P10826).
T1 sequence (P10826 whole entry): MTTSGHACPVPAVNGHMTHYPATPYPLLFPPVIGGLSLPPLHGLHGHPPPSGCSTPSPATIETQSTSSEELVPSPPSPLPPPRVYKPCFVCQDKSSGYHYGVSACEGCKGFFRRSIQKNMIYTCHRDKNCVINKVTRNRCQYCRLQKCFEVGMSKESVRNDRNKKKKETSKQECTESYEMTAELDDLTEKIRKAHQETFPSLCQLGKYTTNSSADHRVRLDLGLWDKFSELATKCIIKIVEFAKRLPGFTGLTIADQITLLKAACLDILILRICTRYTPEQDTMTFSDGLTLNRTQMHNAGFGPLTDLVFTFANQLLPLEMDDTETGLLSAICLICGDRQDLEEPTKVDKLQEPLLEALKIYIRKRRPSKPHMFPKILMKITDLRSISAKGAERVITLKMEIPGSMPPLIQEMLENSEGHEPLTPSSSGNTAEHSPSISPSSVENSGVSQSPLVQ
Description: Antagonistic activity towards retinoic acid receptor-beta. The format is functional. Put shortly:
(§1)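 Filter binding competition on the MBP-fused RARβ ligand-binding domain against 20 nM [³H]Am80. The IC50 for halving specific binding was converted to Ki via Ki = IC50/(1 + [L]/Kd).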

Assay [3] concerns the target T2, Retinoic acid receptor alpha (Homo sapiens, UniProt P10276).
T2 sequence (P10276 whole entry): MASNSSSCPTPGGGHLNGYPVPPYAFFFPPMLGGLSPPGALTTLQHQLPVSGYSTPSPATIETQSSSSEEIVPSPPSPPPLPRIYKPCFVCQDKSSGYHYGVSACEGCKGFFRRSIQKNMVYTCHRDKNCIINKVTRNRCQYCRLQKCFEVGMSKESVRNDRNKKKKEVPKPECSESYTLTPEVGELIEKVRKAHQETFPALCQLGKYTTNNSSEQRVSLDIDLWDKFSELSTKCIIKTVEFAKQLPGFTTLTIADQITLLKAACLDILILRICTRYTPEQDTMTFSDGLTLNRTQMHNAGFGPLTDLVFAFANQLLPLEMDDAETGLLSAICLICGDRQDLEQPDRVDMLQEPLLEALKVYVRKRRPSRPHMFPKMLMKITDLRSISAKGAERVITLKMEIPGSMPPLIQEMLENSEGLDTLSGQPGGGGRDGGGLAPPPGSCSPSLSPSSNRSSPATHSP
Description: Antagonistic activity towards retinoic acid receptor-alpha. The class given is functional. Put shortly:
(§2)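 Competitive nitrocellulose filter binding to recombinant RARα ligand-binding domain fused to maltose-binding protein, using 8 nM [³H]Am80 as tracer. IC50 for displacement of specific binding was converted to Ki by Ki = IC50/(1 + [L]/Kd).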

Assay [4] relates to HL-60. Description: Concentration of a compound which induces HL-60 cell differentiation to the extent of 50%; inactive below 1.0E-6M test compound. The class given is functional, cell-based, Homo sapiens.
In assay [5] the target is T3, Retinoic acid receptor RXR-alpha (Homo sapiens, UniProt P19793).
T3 sequence (P19793 whole entry): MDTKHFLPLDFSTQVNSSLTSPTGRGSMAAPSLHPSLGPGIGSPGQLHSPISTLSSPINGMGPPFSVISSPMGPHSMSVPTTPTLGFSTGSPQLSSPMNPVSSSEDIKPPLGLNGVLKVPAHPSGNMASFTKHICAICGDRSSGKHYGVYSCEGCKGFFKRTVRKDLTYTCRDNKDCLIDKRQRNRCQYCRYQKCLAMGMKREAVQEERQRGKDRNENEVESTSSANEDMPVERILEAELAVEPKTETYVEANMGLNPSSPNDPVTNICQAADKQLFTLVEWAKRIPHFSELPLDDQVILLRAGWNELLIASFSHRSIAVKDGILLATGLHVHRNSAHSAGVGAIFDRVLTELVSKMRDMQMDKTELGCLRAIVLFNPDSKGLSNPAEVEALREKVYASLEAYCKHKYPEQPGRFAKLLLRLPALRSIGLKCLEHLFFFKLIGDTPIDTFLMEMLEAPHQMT
Description: Antagonistic activity towards retinoid X receptor-alpha. The class given is functional.

Assay [6] deals with T4, Retinoic acid receptor RXR-gamma (Homo sapiens, UniProt P48443).
T4 sequence (P48443 whole entry): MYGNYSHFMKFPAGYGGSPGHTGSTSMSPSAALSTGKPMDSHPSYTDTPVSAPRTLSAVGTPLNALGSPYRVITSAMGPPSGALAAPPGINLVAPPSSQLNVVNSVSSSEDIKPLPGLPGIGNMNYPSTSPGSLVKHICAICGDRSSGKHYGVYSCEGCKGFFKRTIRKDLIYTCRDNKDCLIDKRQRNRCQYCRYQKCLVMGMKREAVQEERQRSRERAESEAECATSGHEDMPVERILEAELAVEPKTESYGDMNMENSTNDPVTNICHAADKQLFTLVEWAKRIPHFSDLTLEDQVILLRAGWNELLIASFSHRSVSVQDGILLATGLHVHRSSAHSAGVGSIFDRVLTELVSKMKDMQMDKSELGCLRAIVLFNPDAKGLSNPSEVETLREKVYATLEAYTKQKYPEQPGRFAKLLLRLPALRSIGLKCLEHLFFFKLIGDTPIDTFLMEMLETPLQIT
Put plainly: Antagonistic activity towards retinoid X receptor-gamma. The class given is functional.

The target in assay [7] is T5, Retinoic acid receptor gamma (Homo sapiens, UniProt P13631).
T5 sequence (P13631 whole entry): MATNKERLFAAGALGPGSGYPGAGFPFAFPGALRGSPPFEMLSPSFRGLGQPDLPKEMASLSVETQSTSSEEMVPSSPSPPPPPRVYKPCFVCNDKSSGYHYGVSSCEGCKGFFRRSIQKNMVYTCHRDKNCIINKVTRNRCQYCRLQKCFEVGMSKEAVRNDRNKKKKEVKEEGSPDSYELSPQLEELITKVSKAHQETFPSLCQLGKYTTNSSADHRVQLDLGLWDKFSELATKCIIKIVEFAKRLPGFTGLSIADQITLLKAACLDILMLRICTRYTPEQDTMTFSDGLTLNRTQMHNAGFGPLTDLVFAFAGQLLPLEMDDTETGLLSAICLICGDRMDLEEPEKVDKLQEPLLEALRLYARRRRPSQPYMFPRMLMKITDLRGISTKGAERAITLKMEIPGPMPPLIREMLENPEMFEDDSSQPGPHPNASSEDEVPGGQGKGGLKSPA
Put plainly: Antagonistic activity towards retinoic acid receptor-gamma. The class given is functional. Put shortly: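 Recombinant RARγ in a nitrocellulose filter competitive binding assay with 4 nM [³H]-9-cis-retinoic acid (diluted with cold ligand to 8 Ci/mmol). Ki = IC50/(1 + [L]/Kd).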

Assay [8] addresses T6, Retinoic acid receptor RXR-beta (Homo sapiens, UniProt P28702).
T6 sequence (P28702 whole entry): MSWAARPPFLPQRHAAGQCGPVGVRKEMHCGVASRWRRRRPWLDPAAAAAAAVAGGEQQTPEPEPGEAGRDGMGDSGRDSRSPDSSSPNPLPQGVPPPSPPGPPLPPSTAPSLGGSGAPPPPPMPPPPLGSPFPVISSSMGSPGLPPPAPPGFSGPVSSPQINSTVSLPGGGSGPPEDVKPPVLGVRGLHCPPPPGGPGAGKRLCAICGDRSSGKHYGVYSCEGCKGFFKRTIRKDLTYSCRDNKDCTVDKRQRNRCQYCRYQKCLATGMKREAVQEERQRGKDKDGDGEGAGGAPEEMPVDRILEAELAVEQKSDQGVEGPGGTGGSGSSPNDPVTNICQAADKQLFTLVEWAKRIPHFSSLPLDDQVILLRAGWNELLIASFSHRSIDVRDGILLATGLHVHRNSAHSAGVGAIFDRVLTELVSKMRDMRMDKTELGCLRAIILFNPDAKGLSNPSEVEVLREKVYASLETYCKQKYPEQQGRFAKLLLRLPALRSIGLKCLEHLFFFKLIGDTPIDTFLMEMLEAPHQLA
Description: Antagonistic activity towards retinoid X receptor-beta. The class given is functional.

Assay [9] has as its system HL-60. Put plainly: Concentration which reduces by half the percentage of differentiated HL-60 cells; Inactive at 1 x 10e-6 M. The class given is functional, cell-based, Homo sapiens.
For assay [10], the target named is T6, Retinoic acid receptor RXR-beta. Put plainly: Synergistic activity towards retinoid X receptor-beta.
Assay [11] has as its target T2, Retinoic acid receptor alpha. Description: Synergistic activity towards retinoic acid receptor-alpha. Put shortly: as §2
In assay [12] the target is T1, Retinoic acid receptor beta. Put plainly: Synergistic activity towards retinoic acid receptor-beta. Put shortly: as §1
The target in assay [13] is T3, Retinoic acid receptor RXR-alpha. Put plainly: Synergistic activity towards retinoid X receptor-alpha.
Assay [14] has as its target T4, Retinoic acid receptor RXR-gamma. Put plainly: Synergistic activity towards retinoid X receptor-gamma.

`CCCCCCCN1c2cc3c(cc2N=C(c2ccc(C(=O)O)cc2)c2ccccc21)C(C)(C)CCC3(C)C` showed an IC50 in assay [1] of 210 nM.
In the case of `CN1c2cc3c(cc2N=C(c2ccc(C(=O)O)cc2)c2ccccc21)C(C)(C)CCC3(C)C`, the results for the inhibitory constant (Ki) in [2] and in assay [3] were 220 nM and 1400 nM, respectively. The compound further gave an IC50 in [1] of 150 nM.
As to `CC1(C)CCC(C)(C)c2cc3c(cc21)NC(=O)CN=C3c1ccc(C(=O)O)cc1`, the EC50 result in assay [4] was “Not Active”.
Same read-out and setting: the value for `CN1c2ccccc2N=C(c2ccc(C(=O)O)cc2)c2cc(-c3ccccc3)ccc21` was “Not Active”.
Regarding `CN1c2cc3c(cc2N=C(c2ccc(C(=O)O)cc2)c2ccc4ccccc4c21)C(C)(C)CCC3(C)C`, the Ki in assay [2] stood at 500 nM; in assay [3] it was 1300 nM; in assay [5], 3800 nM; in assay [6] it was 1500 nM; in assay [7] it was 490 nM; in assay [8], 1700 nM. In assay [1], this compound yielded an IC50 of 36 nM.
Turning to `CC(C)c1cc2c(cc1C(C)C)N(C)c1ccccc1C(c1ccc(C(=O)O)cc1)=N2`, the IC50 result in [9] is “Not Active”.
Take `CN1c2cc3c(cc2N=C(c2ccc(C(=O)O)cc2)c2ccc4cc5ccccc5cc4c21)C(C)(C)CCC3(C)C`: half-maximal inhibition in [1] (IC50) required 320 nM.
For `CC1(C)CCC(C)(C)c2cc3c(cc21)Cc1ccccc1N=C3c1ccc(C(=O)O)cc1`, the inhibition constant Ki was determined as 790 nM in assay [10]; 1600 nM in assay [11]; 810 nM in assay [12]; 1800 nM in assay [13]; 1000 nM in [14].
In [1], `CN1c2ccc(C(C)(C)C)cc2N=C(c2ccc(C(=O)O)cc2)c2ccccc21` came in with an IC50 of over 1000 nM.
With `CCCN1c2cc3c(cc2N=C(c2ccc(C(=O)O)cc2)c2ccccc21)C(C)(C)CCC3(C)C`, the IC50 in assay [1] stood at 130 nM.
Consider `CN1c2ccccc2N=C(c2ccc(C(=O)O)cc2)c2cc(C(C)(C)C)ccc21`, for which the EC50 entry in assay [4] is given as “Not Active”.
The same measure, in the same setting: the value for `CN1c2ccccc2N=C(c2ccc(C(=O)O)cc2)c2ccccc21` was “Not Active”; that for `CN1c2ccccc2N=C(c2ccc(C(=O)O)cc2)c2cc(Br)ccc21` was “Not Active”.
For the compound `CC1(C)CCC(C)(C)c2cc3c(cc21)Oc1ccccc1N=C3c1ccc(C(=O)O)cc1`, the Ki stood at 1200 nM in assay [10]; 980 nM in assay [11]; 320 nM in [12]; 3800 nM in assay [13]; 2100 nM in assay [14].
`CC1c2ccccc2N=C(c2ccc(C(=O)O)cc2)c2cc3c(cc21)C(C)(C)CCC3(C)C` (centres undefined): the Ki in assay [11] stood at 2000 nM.
Consider `CN1c2ccc(C34CC5CC(CC(C5)C3)C4)cc2N=C(c2ccc(C(=O)O)cc2)c2ccccc21`, for which the IC50 result in assay [9] is given as “Not Active”.
The compound `CN1c2cc3c(cc2N=C(c2ccc(C(=O)O)cc2)c2cc4c(cc21)C(C)(C)CCC4(C)C)C(C)(C)CCC3(C)C` gave an IC50 in assay [1] of 830 nM.
Same read-out and setting: the value for `CN1c2cc3c(cc2N=C(c2ccc(C(=O)O)cc2)c2c1ccc1ccccc21)C(C)(C)CCC3(C)C` was 120 nM; that for `CN1c2cc3c(cc2N=C(c2ccc(C(=O)O)cc2)c2c1c1ccccc1c1ccccc21)C(C)(C)CCC3(C)C` was 350 nM.
Consider `CC1(C)CCC(C)(C)c2cc3c(cc21)Sc1ccccc1N=C3c1ccc(C(=O)O)cc1`, for which the Ki is 400 nM in assay [10]; 900 nM in assay [11]; 320 nM in [12]; 900 nM in assay [13]; 620 nM in [14].
With `CN1c2ccccc2N=C(c2ccc(C(=O)O)cc2)c2cc3c(cc21)C(C)(C)CCC3(C)C`, the Ki turned out to be 640 nM in assay [10], 680 nM in assay [12], 1900 nM in assay [13] and 1000 nM in [14].
